Assay results published in ChEMBL document CHEMBL3272019, “Synthesis and some properties and antitumor effects of the actinomycin lactam analog, (di(1-L-alpha, beta-diaminopropionic))actinomycin D1” (1976).
≈ marks a conversion by molar mass, not a printed value. Calls of active or inactive are those of the source. The rule behind the calls is not given here. Starred links: 1 amine or outer side, 2 acyl side, 3 side chain; linkers in the order of their positions; H or OH if unused. Positions of bridges follow the written chain, without caps; N, C: chain ends. Non-standard residues stand in square brackets, D forms with d. Residues, ends and D or L forms follow the SMILES beside them. Chains are numbered I, II in the order given. Actinocin(1to9) = Cc1c2oc3c(C)ccc(C(=O)[*:2])c3nc-2c(C(=O)[*:1])c(N)c1=O; NMeV = CN[C@H](C(=O)O)C(C)C; Sar = CNCC(=O)O

Columns and labels:
B16 [1] = assay: Antitumor activity against mouse B16 cells allografted in BDF1 mouse assessed as increase in life span at 0.4 mg/kg/injection, ip administered as single dose measured on day 60; assay type: functional; conditions: 1440 h, route intraperitoneal
Method in brief: (§1)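 B16 melanoma in mice, standard screening method. Schedules were daily on days 1–9, on days 1, 5 and 9, or a single day-1 injection, each over a four- to fivefold dose range. Survival time (range of individual deaths) was recorded, percent increase in life-span computed against untreated controls, and survivors tallied.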

P388 [2] = assay: Antitumor activity against mouse P388 cells allografted in BDF1 mouse assessed as increase in life span at 0.05 mg/kg/injection, ip administered daily for 9 days measured on day 60; assay type: functional; conditions: route intraperitoneal
Method in brief: (§2)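 P388 leukaemia: 10⁶ cells implanted ip on day 0 into groups of eight male BDF mice. Dosing was ip daily on days 1–9, on days 1, 5 and 9, or as a single day-1 dose, over four- to fivefold dose ranges. Median survival time (range of deaths) and percent increase in life-span were recorded, with survivors/total counted at day 60.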

L1210 [3] = assay: Antitumor activity against mouse L1210 cells allografted in BDF1 mouse assessed as increase in lifespan at 0.3 mg/kg/injection, ip administered intermittently on days 1, 5 and 9; assay type: functional; conditions: route intraperitoneal
Sarcina = assay: Antibacterial activity against Sarcina subflava assessed as growth inhibition; assay type: functional
L1210 [4] = assay: Antitumor activity against mouse L1210 cells allografted in BDF1 mouse assessed as increase in life span at 0.05 mg/kg/injection, ip administered daily for 9 days; assay type: functional; conditions: 216 h, route intraperitoneal
L1210 [5] = assay: Antitumor activity against mouse L1210 cells allografted in BDF1 mouse assessed as increase in life span at 0.4 mg/kg/injection, ip administered as single dose; assay type: functional; conditions: route intraperitoneal
Bacillus subtilis = assay: Antibacterial activity against Bacillus subtilis Marburg assessed as growth inhibition; assay type: functional
P388 [6] = assay: Antitumor activity against mouse P388 cells allografted in BDF1 mouse assessed as mean survival time at 0.05 mg/kg/injection, ip administered daily for 9 days (reference value: 10.5 days); assay type: functional; conditions: route intraperitoneal; method in brief: as §2
B16 [7] = assay: Antitumor activity against mouse B16 cells allografted in BDF1 mouse assessed as increase in life span at 0.3 mg/kg/injection, ip administered intermittently on days 1, 5 and 9 measured on day 60; assay type: functional; conditions: 1440 h, route intraperitoneal; method in brief: as §1
B16 [8] = assay: Antitumor activity against mouse B16 cells allografted in BDF1 mouse assessed as mean survival time at 0.025 mg/kg/injection, ip administered daily for 9 days (reference value: 28 days); assay type: functional; conditions: route intraperitoneal; method in brief: as §1
P388 [9] = assay: Antitumor activity against mouse P388 cells allografted in BDF1 mouse assessed as mean survival time at 0.3 mg/kg/injection, ip administered intermittently on days 1, 5 and 9 (reference value: 10.5 days); assay type: functional; conditions: route intraperitoneal; method in brief: as §2
B16 [10] = assay: Antitumor activity against mouse B16 cells allografted in BDF1 mouse assessed as mean survival time at 0.3 mg/kg/injection, ip administered intermittently on days 1, 5 and 9 (reference value: 28 days); assay type: functional; conditions: route intraperitoneal; method in brief: as §1
L1210 [11] = assay: Antitumor activity against mouse L1210 cells allografted in BDF1 mouse assessed as mean survival time at 0.05 mg/kg/injection, ip administered daily for 9 days (reference value: 9.6 days); assay type: functional; conditions: route intraperitoneal
P388 [12] = assay: Antitumor activity against mouse P388 cells allografted in BDF1 mouse assessed as increase in life span at 0.3 mg/kg/injection, ip administered intermittently on days 1, 5 and 9 measured on day 60; assay type: functional; conditions: 1440 h, route intraperitoneal; method in brief: as §2
B16 [13] = assay: Antitumor activity against mouse B16 cells allografted in BDF1 mouse assessed as increase in life span at 0.025 mg/kg/injection, ip administered daily for 9 days measured on day 60; assay type: functional; conditions: route intraperitoneal; method in brief: as §1
L1210 [14] = assay: Antitumor activity against mouse L1210 cells allografted in BDF1 mouse assessed as mean survival time at 0.4 mg/kg/injection, ip administered as single dose (reference value: 9.6 days); assay type: functional; conditions: route intraperitoneal
Homo sapiens [15] = species on record: Homo sapiens; assay: Binding affinity to poly[d(DAP-T)] (unknown origin) at 14.3 uM by visible and near-UV CD spectrophotometry
Method in brief: (§3)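 Visible and near-UV CD spectra of actinomycin D recorded free and with polynucleotide, in 0.01 M sodium phosphate pH 7.0 at about 23°, in 1-cm tandem cylindrical quartz cells. DNA levels were given as nucleotide phosphorus: PM2 0.54 mM, calf thymus 0.50 mM, poly[d(DAP-A-T)] 0.12 mM and poly[d(DAP-T)] 0.27 mM. Drug concentration was set from the 440 nm extinction coefficient (24450 M⁻¹ cm⁻¹).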

B16 [16] = assay: Antitumor activity against mouse B16 cells allografted in BDF1 mouse assessed as mean survival time at 0.4 mg/kg/injection, ip administered as single dose (reference value: 28 days); assay type: functional; conditions: route intraperitoneal; method in brief: as §1
Calf thymus DNA = assay: Binding affinity to calf thymus DNA at 34.5 uM by visible and near-UV CD spectrophotometry; assay type: nucleic-acid assay; conditions: Bos taurus; method in brief: as §3
Staphylococcus aureus = assay: Antibacterial activity against Penicillin-resistant Staphylococcus aureus assessed as growth inhibition; assay type: functional
[17] = system: Pseudoalteromonas phage PM2; assay: Binding affinity to bacteriophage PM2 DNA at 31 uM by visible and near-UV CD spectrophotometry; method in brief: as §3
P388 [18] = assay: Antitumor activity against mouse P388 cells allografted in BDF1 mouse assessed as increase in life span at 0.4 mg/kg/injection, ip administered as single dose measured on day 60; assay type: functional; conditions: 1440 h, route intraperitoneal; method in brief: as §2
Homo sapiens [19] = species on record: Homo sapiens; assay: Binding affinity to poly[d(DAP-A-T)] (unknown origin) at 14.3 uM by visible and near-UV CD spectrophotometry; method in brief: as §3
L1210 [20] = assay: Antitumor activity against mouse L1210 cells allografted in BDF1 mouse assessed as mean survival time at 0.3 mg/kg/injection, ip administered intermittently on days 1, 5 and 9 (reference value: 9.6 days); assay type: functional; conditions: route intraperitoneal
P388 [21] = assay: Antitumor activity against mouse P388 cells allografted in BDF1 mouse assessed as mean survival time at 0.4 mg/kg/injection, ip administered as single dose (reference value: 10.5 days); assay type: functional; conditions: route intraperitoneal; method in brief: as §2

## Cc1c2oc3c(C)ccc(C(=O)N[C@@H]4C(=O)N[C@H](C(C)C)C(=O)N5CCC[C@H]5C(=O)N(C)CC(=O)N(C)[C@@H](C(C)C)C(=O)O[C@@H]4C)c3nc-2c(C(=O)N[C@@H]2C(=O)N[C@H](C(C)C)C(=O)N3CCC[C@H]3C(=O)N(C)CC(=O)N(C)[C@@H](C(C)C)C(=O)O[C@@H]2C)c(N)c1=O [DACTINOMYCIN] (I: T[dV]P[Sar][NMeV] / II: T[dV]P[Sar][NMeV]; ester I:1-I:C, II:1-II:C; linker I:N-II:N via Actinocin(1to9))
B16 [1]
  ILS at 0.4 mg/kg: 38%
P388 [2]
  ILS at 0.05 mg/kg: 171%
L1210 [3]
  ILS at 0.3 mg/kg: 45%
Sarcina
  MIC: 0.045 µg/mL (≈ 0.0358 µM)
L1210 [4]
  ILS at 0.05 mg/kg: 42%
L1210 [5]
  ILS at 0.4 mg/kg: 31%
Bacillus subtilis
  MIC: 0.09 µg/mL (≈ 0.0717 µM)
Bacillus subtilis; read-out: ID50 (the source's name)
  IC50: 0.05 µg/mL (≈ 0.0398 µM)
P388 [6]
  MST: 28.5 days
B16 [7]
  ILS at 0.3 mg/kg: 48%
B16 [8]
  MST: 45 days
P388 [9]
  MST: 38 days
B16 [10]
  MST: 41.5 days
L1210 [11]
  MST: 13.6 days
P388 [12]
  ILS at 0.3 mg/kg: 262%
B16 [13]
  ILS at 0.025 mg/kg: 61%
L1210 [14]
  MST: 12.6 days
Homo sapiens [15]
  Activity: Active
B16 [16]
  MST: 38.5 days
Calf thymus DNA
  Activity: Active
Staphylococcus aureus
  MIC: 0.05 µg/mL (≈ 0.0398 µM)
[17]
  Activity: Active
P388 [18]
  ILS at 0.4 mg/kg: 110%
Homo sapiens [19]
  Activity: Active
L1210 [20]
  MST: 14 days
P388 [21]
  MST: 22 days
